In the library only some 2.2% were active in any assay of this set; here they are far more common.
PvdQ inh: blocks Pseudomonas aeruginosa PvdQ acylase activity; 340,000 compounds, 0.063% hits; AID 488965; inhibition, % at 10 µM; purified PvdQ acylase, fluorescence plate reader; in the data active means inhibition above about 30%, passing the limit was not always enough; inconclusive means no clear call, values can overlap the other calls;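 further: 0% = vehicle neutral wells and 100% = reference inhibitor wells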
Ecoli rRNA inh: inhibits bacterial ribosomal RNA function over humanized ribosomes. E. coli WT GFP vs humanized-ribosome RFP mutants, fluorescence, 24 h; hits give low values; DMSO median 0, no signal -100. 350,000 compounds, 1.6% hits. AID 720706. GFP signal change (wild-type ribosome), % (concentration not given with the values);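 active means significant combined selectivity score with lowered wild-type GFP, culture density cut under 30%, mutant RFP and density less affected; inactive means any of these conditions unmet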
Env fusion inh: HIV envelope-mediated fusion inhibition; inhibition, % at 12.3 µM; HeLa-JRFL Env/CEM21 cell fusion, luciferase; 360,000 compounds, 1.1% hits; AID 651610;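 active means mean replicate inhibition score of at least 50 and every replicate individually at or above 50; inconclusive means only one of the two criteria met; inactive means mean below 50 and not all replicates reaching 50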;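 further: 0% = plate neutral controls and 100% = maraviroc near 300 nM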
PDI inh: inhibitors of human protein disulfide isomerase; PDI insulin aggregation turbidity, A650, 90 min; inhibition, % at 10 µM; 350,000 compounds, 0.052% hits;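 active means mean inhibition across replicates of 30% or more, whatever share of single replicates reach that level; inconclusive means mean inhibition below 30% while every single replicate reaches 30%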
FN deposition inh: fibronectin deposition inhibition; AH1F fibroblasts, Alexa488-fibronectin deposition fluorescence, overnight; inhibition, % at 12.6 µM; 350,000 compounds, 0.086% hits;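 active means mean inhibition across replicates of 30% or more, regardless of how many single replicates reach that level; inconclusive means mean under 30% yet at least half of replicates reach 30%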;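 further: positive control wells lacked labelled fibronectin entirely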
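test system = AH1F fibroblasts assembling fluorescent fibronectin matrix | quantity = 10000 AH1F cells per well | buffer or medium = DMEM plus 2% serum, read in PBS | doses = single dose, pinned | incubation = 1 h cell attachment, overnight exposure to compound and label | detection = fluorescence at 485 nm excitation, 525 nm emission | read-out basis = inhibition from reduced deposited-fibronectin fluorescence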
ERp5 inh: inhibitors of human ERp5; ERp5 insulin aggregation, absorbance 650 nm, 90 min; inhibition, % at 9.99 µM; 350,000 compounds, 0.05% hits;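 active means mean replicate inhibition above about 25%, with every replicate also reaching it, limit read from the data, passing the limit was not always enough; inconclusive means only one of those two criteria met; inactive means neither criterion met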
Target sequence (Q15084 whole entry, looked up): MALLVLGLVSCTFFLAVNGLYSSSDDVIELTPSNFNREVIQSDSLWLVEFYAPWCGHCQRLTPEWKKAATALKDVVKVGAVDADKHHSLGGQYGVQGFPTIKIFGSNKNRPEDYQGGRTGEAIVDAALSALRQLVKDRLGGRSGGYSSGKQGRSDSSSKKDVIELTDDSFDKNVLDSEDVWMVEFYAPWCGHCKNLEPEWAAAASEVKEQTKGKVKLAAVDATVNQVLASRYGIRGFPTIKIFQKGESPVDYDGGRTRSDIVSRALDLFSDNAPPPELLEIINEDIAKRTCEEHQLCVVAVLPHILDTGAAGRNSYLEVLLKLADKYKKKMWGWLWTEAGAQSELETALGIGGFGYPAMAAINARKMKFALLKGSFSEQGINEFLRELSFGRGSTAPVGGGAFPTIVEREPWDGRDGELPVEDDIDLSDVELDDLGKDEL
HepG2 tox: cytotoxic compounds in HepG2 cells | HepG2 viability, ATP luminescence, 72 h | activity change, negative = cytotoxicity, unspecified at 26 µM | shares compounds with Ecoli rRNA inh | AID 743480 | 30 tested, under 10 active;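 active means compounds whose fitted half-maximal signal-loss concentration is at most twice their highest valid dose; inconclusive means flat curve with 30 to 70% signal loss, or poor fit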
AID977621: growth inhibition of wild-type GFP E. coli, dose response, H69 mutant RFP, cherry-pick; shares compounds with Ecoli rRNA inh; E. coli wild-type GFP strain growth, fluorescence, 24 h; activity change, negative = inhibition at 50 µM; 1,900 tested, under 10 active; AID 977621;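 active means Wild-type ribosome reporter drop at least double the humanized mutant ribosome reporter drop, growth loss under a set limit; inconclusive means no clear call, values can overlap the other calls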;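 further: wild-type GFP and H69 mutant RFP strains grown together 50/50 in each well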
AID977628: E. coli growth inhibition, wild-type GFP versus h24 humanized RFP strain, dose response, h24 mutant RFP vs wild-type GFP, cherry-pick; 1,900 tested, under 10 active; E. coli WT GFP strain growth, fluorescence, 24 h; AID 977628; shares compounds with Ecoli rRNA inh; activity change, negative = inhibition at 50 µM;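 active means compound lowering the normal-ribosome reporter at least twice as much as the humanized-ribosome reporter, growth loss under a set limit; inconclusive means no clear call, values can overlap the other calls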;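 further: wild-type GFP and h24 humanized RFP strains co-cultured 1 to 1 per well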
Active calls of the source: *; ? = inconclusive; . = not tested or not shown; [ ] = remark or other dose.

SMILES	PvdQ inh	Ecoli rRNA inh	Env fusion inh	PDI inh	FN deposition inh	ERp5 inh	AID977621	AID977628	others
CC1CCN(CC(O)COCCC23CC4CC(CC(C4)C2)C3)CC1 (stereo unspecified)	-11.1	-40.4*	.	-0.4	.	-0.2	-2.77	.
Cc1ccc(C2(c3noc(CN(C)Cc4cccnc4)n3)CCCC2)cc1	-9.5	-31.5*	8.7	11.0	-6.2	-0.1	.	?
Cc1cc(C(C)(C)C)oc1C(=O)N(CC(=O)NC1CCCC1)c1c(C)cccc1C	-2.1	-25.4*	.	-21.7	.	-4.5	.	-15.1
CC1=CC(C)(C)N(C(=O)CSc2nnc(C)s2)c2ccc(C)cc21	-9.0	-17.0*	.	5.3	.	-8.9	5.1	?
C[C@H](CO)N1C[C@H](C)[C@@H](CN(C)C(=O)C2CCC2)Oc2ncc(-c3ccc(F)cc3)cc2C1=O	.	-4.0	11.8[16.7 µM]	.	-0.1	-6.5	.	.
COc1ccccc1NC(=O)CSc1nccn1Cc1ccc(F)cc1	-8.4	-23.6*	-3.6	10.3	4.3	0.9	-4.76	.
O=C(COC(=O)CCC(=O)c1ccc(F)cc1)Nc1cccc(S(=O)(=O)N2CCCC2)c1	-3.2	-21.2*	-7.6	-0.3	-7.1	-4.7	-20.7	-10.8
O=C(COC(=O)c1n[nH]c2ccccc12)Nc1cccc(S(=O)(=O)N2CCOCC2)c1	-3.5	-25.3*	-13.0	6.6	-0.7	-1.0	-17.7	-12.6
C=CC[N+]1(CC#Cc2ccccc2)CCCC1	-4.4	18.8	-6.4	0.9	-4.2	-0.8	.	.
CN1CCN(C(=O)C[C@H]2CC[C@H](NS(=O)(=O)c3cccc(F)c3)[C@H](CO)O2)CC1	.	4.2	-5.6[16.7 µM]	.	0.0	5.9	.	.
COc1ccc(CNC(=O)/C=C/c2ccc(S(=O)(=O)NCc3ccco3)cc2)cc1OC	-19.6	.	-14.8	0.2	-7.3	.	.	.
C[C@@H]1CCCCO[C@@H](CN(C)Cc2ccc(Cl)c(Cl)c2)[C@@H](C)CN([C@@H](C)CO)C(=O)c2cc(NS(=O)(=O)c3ccccc3)ccc2O1	.	-1.0	38.1[16.7 µM]	.	.	-0.3	.	.
C=CCSc1cc(C)nc2c(-c3ccccc3)c(C)nn12	-2.1	-38.0*	48.5	4.1	-7.3	-1.3	-7.6	-4.76
COc1ccc(Cc2nnc(Nc3ccc(C)cc3)o2)cc1OC	-3.2	-19.4*	47.5	-1.1	9.1	2.3	.	-14.3
COc1ccc(NC(=O)CSc2nc3ccsc3c(=O)n2CCC(=O)O)c(OC)c1	-10.5	-3.6	-3.0	5.2	-3.2	5.5	.	.
O=C(CC(c1ccccc1)c1cc(Br)ccc1O)N1CCCC1 (stereo unspecified)	6.0	-20.4*	3.5	10.9	3.8	0.7	.	?
COc1ccccc1-c1ccc2n(c1=O)C[C@H]1[C@H](CO)[C@@H](C(=O)NCc3ccccc3F)N[C@@H]21	.	-0.6	.	.	.	-1.1	.	.
Cc1cccc(SCC(=O)Nc2ccccc2[N+](=O)[O-])c1	-12.5	-25.8*	-18.7	-5.0	4.5	3.4	-4.29	-15.4
COc1ccc(S(=O)(=O)Nc2cccc3c2O[C@@H](CN(C)C(=O)Nc2ccc4c(c2)OCO4)[C@H](C)CN([C@H](C)CO)C3=O)cc1	.	-0.8	-7.6[16.7 µM]	.	-5.5	-3.2	.	.
COc1ccc(OC)c(-c2csc(NC(=O)C3COc4ccccc4O3)n2)c1 (stereo unspecified)	5.4	-22.8*	-0.4	1.3	2.7	3.8	-4.45	.
CCCCCCC(=O)N1CCCC(c2nc(-c3cccc(OC)c3)no2)C1 (stereo unspecified)	3.5	-30.9*	26.0	-2.9	-8.6	-1.2	-5.77	?
C[C@H]1CN([C@@H](C)CO)C(=O)c2c(c3ccccc3n2C)-c2ccccc2CO[C@@H]1CN(C)C(=O)Nc1ccc(F)cc1	.	-1.2	-14.1[16.7 µM]	.	-4.1	.	.	.
O=C(COC(=O)Cc1ccccc1F)Nc1ccc(Cl)cn1	-5.7	-17.8*	-7.9	1.3	-0.3	-2.2	-12.2	?
CCC(=O)N1CC2(C1)CN(C(=O)CN1CCOCC1)[C@H](CO)c1c2c2ccc(OC)cc2n1C	.	2.3	.	.	.	3.8	.	.
CN(C)CCCN(C(=O)CCOc1ccccc1)c1nc2c(F)cccc2s1	-20.2	-14.1*	12.7	4.0	-3.7	4.0	-8.51	?
SMILES	PvdQ inh	Ecoli rRNA inh	Env fusion inh	PDI inh	FN deposition inh	ERp5 inh	AID977621	AID977628	others
CCOc1ccc2[nH]c3c(NCCCOC)ncnc3c2c1	-22.0	-8.0	13.5	-7.9	7.5	-0.9	.	.
CCNC(=O)C[C@@H]1CC[C@@H]2[C@H](COc3ccc(NC(=O)Nc4cccc(OC)c4)cc3C(=O)N2C)O1	.	-1.5	-14.1[16.7 µM]	.	1.7	.	.	.
CCN(CC)CCNC(=O)c1cc2cc3ccc(OC)cc3nc2o1	12.1	-18.9*	-8.1	11.4	2.8	3.1	-7.93	?
CCCCOCCCNC(=O)C[C@@H]1C[C@@]2(C(=O)OCC)CCC=C2N(Cc2ccc3c(c2)OCO3)C1=O	.	-25.9	-30.0	.	-21.2	4.9	.	.
Cc1ccc(S(=O)(=O)N/N=C/c2ccc(O)cc2O)cc1[N+](=O)[O-]	4.8	3.1	-5.9	0.1	-4.3	-0.7	.	.
O=S1(=O)c2ccccc2C(O)(c2ccccc2)c2ccccc21	-15.0	-21.0*	.	5.8	9.1	-4.6	.	?
CCCN(C)C[C@H]1OCCCC[C@@H](C)Oc2ccc(NS(=O)(=O)c3cn(C)cn3)cc2C(=O)N([C@H](C)CO)C[C@H]1C	.	0.6	2.1[16.7 µM]	.	.	.	.	.
O=C(c1cnc(Cc2c[nH]c3ccccc23)c(I)c1)N1CCCCC1	.	-23.5*	-1.2	3.3	-2.3	0.8	-16.9	.
CN(C)CCCN(C(=O)COc1ccc(Cl)cc1)c1nc2ccc(F)cc2s1	-1.5	-23.4*	-2.4	-6.3	1.3	-2.7	-6.28	-4.44
COc1ccc2c3c(n(C)c2c1)[C@H](CO)N(C(=O)c1ccccc1)CC31CCN(CC2CC2)CC1	.	3.3	.	.	.	12.4	.	.
COC(=O)C[C@H]1C[C@@H]2c3cc(NC(=O)Nc4ccc(C(F)(F)F)cc4)ccc3O[C@@H]2[C@H](CO)O1	.	-24.9*	1.7[16.7 µM]	.	3.8	.	.	?
O=c1c2ccccc2nnn1CSc1nc2cc(Cl)ccc2c(=O)n1Cc1ccco1	.	.	2.2	.	2.9	.	.	.
C[C@H](CO)N1C[C@H](C)[C@@H](CN(C)C(=O)Cc2ccccn2)Oc2ncc(-c3ccccc3)cc2C1=O	.	1.6	12.0[16.7 µM]	.	-6.0	-9.0	.	.
CCC(C(=O)NC1CCCC1)n1c(-c2ccnc3ccccc23)nc2ccccc21 (stereo unspecified)	.	-13.7*	-43.5	.	-0.6	-4.4	-15.7	-13.9

Source: PubChem
